Source: ChEMBL document CHEMBL1136653, “Discovery of a potent and selective agonist of the prostaglandin EP4 receptor” (Bioorg Med Chem Lett, 2003)

Key:
[1] = biological target: T1, Prostaglandin E2 receptor EP3 subtype (Homo sapiens, UniProt P43115); test: Binding affinity towards EP3 receptor expressed in HEK293 ebna cells recombinantly expressing the corresponding human prostanoid cDNAs; assay type: cell-based
T1 sequence (P43115 whole entry): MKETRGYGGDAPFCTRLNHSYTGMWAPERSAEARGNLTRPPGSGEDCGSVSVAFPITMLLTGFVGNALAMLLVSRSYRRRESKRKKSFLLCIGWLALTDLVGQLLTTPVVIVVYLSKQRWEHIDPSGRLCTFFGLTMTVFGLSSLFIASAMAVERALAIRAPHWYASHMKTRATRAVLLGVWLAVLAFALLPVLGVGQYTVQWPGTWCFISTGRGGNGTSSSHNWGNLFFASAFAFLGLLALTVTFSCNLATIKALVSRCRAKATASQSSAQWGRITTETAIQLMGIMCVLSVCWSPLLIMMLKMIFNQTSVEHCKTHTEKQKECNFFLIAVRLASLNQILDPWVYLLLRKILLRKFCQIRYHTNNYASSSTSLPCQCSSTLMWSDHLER
How it was run: (§1)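 Competition binding used membrane preparations, not intact cells, from HEK293ebna cells expressing each recombinant human prostanoid receptor cDNA.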

[2] = biological target: Prostaglandin E2 receptor EP2 subtype (Homo sapiens, UniProt P43116); test: Binding affinity towards EP2 receptor expressed in HEK293 ebna cells recombinantly expressing the corresponding human prostanoid cDNAs; assay type: cell-based; how it was run: as §1
[3] = biological target: Prostaglandin F2-alpha receptor (Homo sapiens, UniProt P43088); test: Binding affinity towards FP receptor expressed in HEK293 ebna cells recombinantly expressing the corresponding human prostanoid cDNAs; assay type: cell-based; how it was run: as §1
Thromboxane A2 receptor = biological target: T2, Thromboxane A2 receptor (Homo sapiens, UniProt P21731); test: Binding affinity towards TP receptor expressed in HEK293 ebna cells recombinantly expressing the corresponding human prostanoid cDNAs; assay type: cell-based; how it was run: as §1
T2 sequence (P21731 whole entry): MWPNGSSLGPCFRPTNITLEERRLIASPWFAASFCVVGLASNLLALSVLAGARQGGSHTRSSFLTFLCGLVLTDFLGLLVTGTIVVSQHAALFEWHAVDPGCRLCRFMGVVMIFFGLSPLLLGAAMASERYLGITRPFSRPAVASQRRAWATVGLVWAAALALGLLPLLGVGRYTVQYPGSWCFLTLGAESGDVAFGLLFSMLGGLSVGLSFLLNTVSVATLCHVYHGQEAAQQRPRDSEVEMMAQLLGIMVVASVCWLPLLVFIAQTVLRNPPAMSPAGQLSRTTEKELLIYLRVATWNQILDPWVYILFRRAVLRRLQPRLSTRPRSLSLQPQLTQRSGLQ

[4] = biological target: T3, Prostaglandin D2 receptor (Homo sapiens, UniProt Q13258); test: Binding affinity towards DP receptor expressed in HEK293 ebna cells recombinantly expressing the corresponding human prostanoid cDNAs; assay type: cell-based; how it was run: as §1
T3 sequence (Q13258 whole entry): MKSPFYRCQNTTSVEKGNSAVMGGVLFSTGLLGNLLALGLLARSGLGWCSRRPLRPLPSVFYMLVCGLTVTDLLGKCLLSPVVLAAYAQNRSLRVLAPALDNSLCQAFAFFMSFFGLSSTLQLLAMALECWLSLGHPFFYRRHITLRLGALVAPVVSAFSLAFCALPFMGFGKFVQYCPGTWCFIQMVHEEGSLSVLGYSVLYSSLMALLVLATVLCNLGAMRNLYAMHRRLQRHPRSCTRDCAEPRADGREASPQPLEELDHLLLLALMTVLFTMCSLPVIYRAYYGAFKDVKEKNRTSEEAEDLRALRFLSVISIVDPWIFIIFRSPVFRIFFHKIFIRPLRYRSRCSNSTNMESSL

Prostacyclin receptor = Prostacyclin receptor (Homo sapiens, UniProt P43119); test: Binding affinity towards IP receptor expressed in HEK293 ebna cells recombinantly expressing the corresponding human prostanoid cDNAs; assay type: cell-based; how it was run: as §1
[5] = biological target: T4, Prostaglandin E2 receptor EP1 subtype (Homo sapiens, UniProt P34995); test: Binding affinity towards EP1 receptor expressed in HEK293 ebna cells recombinantly expressing the corresponding human prostanoid cDNAs; assay type: cell-based; how it was run: as §1
T4 sequence (P34995 whole entry): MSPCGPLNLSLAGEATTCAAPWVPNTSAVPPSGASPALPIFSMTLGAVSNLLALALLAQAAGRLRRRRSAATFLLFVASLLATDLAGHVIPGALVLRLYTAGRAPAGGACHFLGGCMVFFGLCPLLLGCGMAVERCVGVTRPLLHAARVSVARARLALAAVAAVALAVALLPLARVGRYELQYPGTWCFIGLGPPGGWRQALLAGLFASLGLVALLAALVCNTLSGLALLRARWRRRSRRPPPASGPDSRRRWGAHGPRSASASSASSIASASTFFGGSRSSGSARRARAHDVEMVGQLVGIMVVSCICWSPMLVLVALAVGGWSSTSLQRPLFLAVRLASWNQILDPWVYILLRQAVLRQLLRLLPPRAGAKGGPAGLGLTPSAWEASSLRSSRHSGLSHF

[6] = biological target: T5, Prostaglandin E2 receptor EP4 subtype (Homo sapiens, UniProt P35408); test: Binding affinity towards EP4 receptor expressed in HEK293 ebna cells recombinantly expressing the corresponding human prostanoid cDNAs; assay type: cell-based
[7] = biological target: T5, Prostaglandin E2 receptor EP4 subtype; test: EP4 agonist potency utilizing a stable clone of pSV40-EP4 transfected into HEK293 cells expressing EP4 receptor; assay type: functional, cell-based
How it was run: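 A HEK293 stable clone carried pSV40-EP4 at about 50 fmol/mg receptor. Whole-cell cAMP assay: 1×10⁵ cells per sample were suspended in 0.2 mL HBSS with 2 mM IBMX. Compound or PGE₂ was given in DMSO at a constant final 1.8% (v/v). Incubation ran 10 min at 37 °C and was stopped by 3 min in boiling water. cAMP was read by [¹²⁵I]cAMP scintillation proximity assay.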

[8] = biological target: T5, Prostaglandin E2 receptor EP4 subtype; test: Inhibitory activity against human EP4 receptor expressed in HEK293 ebna cells; assay type: cell-based
[9] = Half-life after intravenous dose in rat; assay type: ADME, organism-based; conditions: in vivo

T5 sequence (P35408 whole entry): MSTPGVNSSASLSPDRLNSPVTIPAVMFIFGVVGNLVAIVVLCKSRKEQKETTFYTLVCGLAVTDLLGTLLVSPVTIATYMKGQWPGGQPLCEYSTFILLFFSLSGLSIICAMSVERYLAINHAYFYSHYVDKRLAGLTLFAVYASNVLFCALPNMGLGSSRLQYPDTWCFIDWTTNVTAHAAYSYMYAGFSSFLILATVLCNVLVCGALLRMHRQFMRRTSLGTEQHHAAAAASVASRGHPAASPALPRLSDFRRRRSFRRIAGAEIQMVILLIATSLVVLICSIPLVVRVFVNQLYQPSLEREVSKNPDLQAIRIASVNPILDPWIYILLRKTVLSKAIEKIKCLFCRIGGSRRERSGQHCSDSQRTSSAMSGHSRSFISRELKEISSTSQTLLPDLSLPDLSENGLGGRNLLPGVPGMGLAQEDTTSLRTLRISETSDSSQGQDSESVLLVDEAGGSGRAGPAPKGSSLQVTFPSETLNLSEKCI
Prostaglandin F2-alpha receptor, sequence (P43088 whole entry): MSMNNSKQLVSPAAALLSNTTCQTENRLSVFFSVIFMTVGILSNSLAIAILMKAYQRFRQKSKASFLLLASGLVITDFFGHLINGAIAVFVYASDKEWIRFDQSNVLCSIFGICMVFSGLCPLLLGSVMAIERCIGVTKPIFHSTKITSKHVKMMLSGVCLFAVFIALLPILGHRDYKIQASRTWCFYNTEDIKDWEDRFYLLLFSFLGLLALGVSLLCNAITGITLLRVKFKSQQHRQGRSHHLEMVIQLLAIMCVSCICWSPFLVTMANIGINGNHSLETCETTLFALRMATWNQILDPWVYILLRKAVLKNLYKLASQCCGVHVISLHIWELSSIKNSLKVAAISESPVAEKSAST
Prostaglandin E2 receptor EP2 subtype, sequence (P43116 whole entry): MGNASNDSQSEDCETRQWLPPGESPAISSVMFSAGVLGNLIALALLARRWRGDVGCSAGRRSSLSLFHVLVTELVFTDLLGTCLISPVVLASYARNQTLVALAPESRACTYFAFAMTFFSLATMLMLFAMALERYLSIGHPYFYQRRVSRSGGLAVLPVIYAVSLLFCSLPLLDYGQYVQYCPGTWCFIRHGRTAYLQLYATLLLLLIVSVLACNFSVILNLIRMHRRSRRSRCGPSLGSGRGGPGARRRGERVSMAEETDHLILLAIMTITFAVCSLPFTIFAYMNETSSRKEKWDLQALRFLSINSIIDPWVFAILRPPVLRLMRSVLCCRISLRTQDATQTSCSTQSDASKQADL
Prostacyclin receptor, sequence (P43119 whole entry): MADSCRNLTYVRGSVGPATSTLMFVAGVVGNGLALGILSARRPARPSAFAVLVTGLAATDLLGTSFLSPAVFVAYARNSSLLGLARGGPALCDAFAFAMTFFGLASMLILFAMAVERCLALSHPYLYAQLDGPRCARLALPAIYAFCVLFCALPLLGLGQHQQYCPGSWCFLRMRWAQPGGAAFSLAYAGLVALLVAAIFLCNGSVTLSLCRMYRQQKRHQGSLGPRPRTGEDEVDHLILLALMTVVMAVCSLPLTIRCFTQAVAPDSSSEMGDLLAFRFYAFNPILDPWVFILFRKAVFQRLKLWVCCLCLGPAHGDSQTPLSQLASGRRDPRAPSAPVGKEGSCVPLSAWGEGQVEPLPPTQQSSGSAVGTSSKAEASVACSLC

Ki [1]	Ki [2]	Ki [3]	Ki (Thromboxane A2 receptor)	Ki [4]	Ki (Prostacyclin receptor)	Ki [5]	Ki [6]	EC50 [7]	IC50 [8]	half-life [9]	SMILES
> 13 µM	> 13 µM	> 13 µM	> 13 µM	> 13 µM	> 13 µM	> 13 µM	0.243 µM				O=C1CC[C@H](/C=C/C(O)Cc2ccccc2)N1CCCCSc1nnn[nH]1 (some centres not stated)
> 13 µM	> 13 µM	> 13 µM	> 13 µM	> 13 µM	> 13 µM	> 13 µM	2.1 µM				CC(O)(/C=C/[C@H]1CCC(=O)N1CCCCCCC(=O)O)Cc1ccccc1 (some centres not stated)
> 13 µM	> 13 µM	> 13 µM	> 13 µM	> 13 µM	> 13 µM	> 13 µM	0.0012 µM	0.0025 µM	0.0014 µM		O=C1CC[C@H](/C=C/[C@@H](O)Cc2ccccc2)N1CCCCCCc1nnn[nH]1
> 13 µM	> 13 µM	> 13 µM	> 13 µM	> 13 µM	> 13 µM	> 13 µM	0.14 µM				O=C(O)CCSCCCCN1C(=O)CC[C@@H]1/C=C/C(O)Cc1ccccc1 (some centres not stated)
> 13 µM	> 13 µM	> 13 µM	> 13 µM	> 13 µM	> 13 µM	> 13 µM				< 20 min	O=C(O)CCCCCCN1C(=O)CC[C@@H]1/C=C/C(O)Cc1ccccc1 (some centres not stated)
> 13 µM	> 13 µM	> 13 µM	> 13 µM	> 13 µM	> 13 µM	> 13 µM	0.23 µM				O=C1CC[C@H](/C=C/[C@H](O)Cc2ccccc2)N1CCCCCCc1nnn[nH]1
> 13 µM	> 13 µM	> 13 µM	> 13 µM	> 13 µM	> 13 µM	> 13 µM	0.0036 µM				COCc1cccc(CC(O)/C=C/[C@H]2CCC(=O)N2CCCCCCC(=O)O)c1 (some centres not stated)
2.32 µM	3.61 µM	> 13 µM	> 13 µM	> 13 µM	> 13 µM	> 13 µM	1.11 µM				CCCCCC(O)CC[C@@H]1CCC(=O)N1CCCCCCC(=O)O (some centres not stated)
0.419 µM	6.68 µM	> 13 µM	> 13 µM	> 13 µM	> 13 µM	> 13 µM	0.006 µM				CCCCCC(O)/C=C/[C@H]1CCC(=O)N1CCCCCCC(=O)O (some centres not stated)
> 13 µM	> 13 µM	> 13 µM	> 13 µM	> 13 µM	> 13 µM	> 13 µM	0.013 µM				O=C(O)CSCCCCN1C(=O)CC[C@@H]1/C=C/C(O)Cc1ccccc1 (some centres not stated)
2 µM	3 µM	> 13 µM	> 13 µM	> 13 µM	> 13 µM	> 13 µM	0.035 µM				CCCCCC(O)CCC1CCC(=O)N1CCCCCCC(=O)O (configuration not stated)
> 13 µM	> 13 µM	> 13 µM	> 13 µM	> 13 µM	> 13 µM	> 13 µM	3.5 µM				O=C(O)CCCCCCN1C(=O)CC[C@@H]1/C=C/C(O)C1CCCCC1 (some centres not stated)
10.6 µM	> 13 µM	> 13 µM	> 13 µM	> 13 µM	> 13 µM	> 13 µM	0.062 µM				CC(C)(c1ccccc1)C(O)/C=C/[C@H]1CCC(=O)N1CCCCCCC(=O)O (some centres not stated)
> 13 µM	> 13 µM	> 13 µM	> 13 µM	> 13 µM	> 13 µM	> 13 µM	0.066 µM				O=C1CC[C@H](/C=C/C(O)Cc2ccccc2)N1CCCCSCc1nn[nH]n1 (some centres not stated)
3.34 µM	> 13 µM	> 13 µM	> 13 µM	> 13 µM	> 13 µM	> 13 µM	0.012 µM				O=C(O)CCCCCCN1C(=O)CC[C@@H]1/C=C/C(O)C1(c2ccccc2)CC1 (some centres not stated)
> 13 µM	> 13 µM	> 13 µM	> 13 µM	> 13 µM	> 13 µM	> 13 µM	0.0025 µM				O=C1CC[C@H](/C=C/[C@@H](O)Cc2ccccc2)N1CCCCCCc1nnn[nH]1.O=C1CC[C@H](/C=C/[C@H](O)Cc2ccccc2)N1CCCCCCc1nnn[nH]1
0.7 µM	4.05 µM	> 13 µM	> 13 µM	> 13 µM	> 13 µM	> 13 µM	0.028 µM				CCCCCC(O)CC[C@H]1CCC(=O)N1CCCCCCC(=O)O (some centres not stated)
2.01 µM	> 13 µM	> 13 µM	> 13 µM	> 13 µM	> 13 µM	> 13 µM	0.102 µM				O=C(O)CCCCCCN1C(=O)CC[C@@H]1/C=C/C(O)CCc1ccccc1 (some centres not stated)
1.22 µM	> 13 µM	> 13 µM	> 13 µM	> 13 µM	> 13 µM	> 13 µM	1.41 µM				CCCCCC(O)/C=C/[C@@H]1CCC(=O)N1CCCCCCC(=O)O (some centres not stated)
> 13 µM	> 13 µM	> 13 µM	> 13 µM	> 13 µM	> 13 µM	> 13 µM	0.443 µM				COC(=O)CSCCCCN1C(=O)CC[C@@H]1/C=C/C(O)Cc1ccccc1 (some centres not stated)
